According to ChEMBL document CHEMBL4732237, “Discovery of 4-alkoxy-2-aryl-6,7-dimethoxyquinolines as a new class of topoisomerase I inhibitors endowed with potent in vitro anticancer activity” (2021):

Tested on: NCI/ADR-RES
Assay: Growth inhibition of human NCI/ADR-RES cells incubated for 48 hrs by sulforhodamine B assay
Type: functional
Details: not given
Outline: (§1)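 NCI five-dose screen (0.01–100 µM; five concentrations plus control). Cells grown in RPMI 1640/5% FBS/2 mM L-glutamine and preincubated 24 h, with time-zero plates TCA-fixed. Drug exposure 48 h at 37 °C, followed by SRB protein staining and reading at 515 nm. GI50 is the concentration at [(Ti-Tz)/(C-Tz)]×100 = 50.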
For `COc1cc2nc(-c3ccc(Cl)cc3)cc(OCCCN3CCOCC3)c2cc1OC`, the GI50 was 1150 nM.
Work on `COc1cc2nc(-c3ccc(C(F)(F)F)cc3)cc(OCCCN3CCCCC3)c2cc1OC` yielded a GI50 of 522 nM.
`COc1cc2nc(-c3ccc(C(F)(F)F)cc3)cc(OCCCN3CCC(O)CC3)c2cc1OC` gave a GI50 of 847 nM.
With `COc1cc2nc(-c3ccc(Cl)cc3)cc(OCCCN3CCCCC3)c2cc1OC` the GI50 was 898 nM.

Tested on: SF-539
Assay: Growth inhibition of human SF-539 cells incubated for 48 hrs by sulforhodamine B assay
Type: functional
Details: not given
Outline: as §1
With `COc1cc2nc(-c3ccc(Cl)cc3)cc(OCCCN3CCOCC3)c2cc1OC` the GI50 was 2990 nM.
`COc1cc2nc(-c3ccc(C(F)(F)F)cc3)cc(OCCCN3CCCCC3)c2cc1OC` showed a GI50 of 2080 nM.
`COc1cc2nc(-c3ccc(C(F)(F)F)cc3)cc(OCCCN3CCC(O)CC3)c2cc1OC` showed a GI50 of 5750 nM.
In the case of `COc1cc2nc(-c3ccc(Cl)cc3)cc(OCCCN3CCCCC3)c2cc1OC`, the GI50 is reported as 2570 nM.

Tested on: A498
Assay: Growth inhibition of human A498 cells incubated for 48 hrs by sulforhodamine B assay
Type: functional
Details: not given
Outline: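 NCI five-dose assay, with drug stocks in DMSO diluted in medium to five concentrations (10-fold or ½-log series). Cells in RPMI 1640/5% FBS were pre-incubated 24 h, and time-zero plates were TCA-fixed at drug addition. After 48 h at 37 °C, cells were TCA-fixed, SRB-stained and read at 515 nm. GI50 is from [(Ti-Tz)/(C-Tz)]×100 = 50, TGI from Ti = Tz, and LC50 from [(Ti-Tz)/Tz]×100 = -50.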
Work on `COc1cc2nc(-c3ccc(Cl)cc3)cc(OCCCN3CCOCC3)c2cc1OC` yielded a GI50 of 1590 nM.
For `COc1cc2nc(-c3ccc(C(F)(F)F)cc3)cc(OCCCN3CCCCC3)c2cc1OC`, the GI50 was 1850 nM.
`COc1cc2nc(-c3ccc(C(F)(F)F)cc3)cc(OCCCN3CCC(O)CC3)c2cc1OC` gave a GI50 of 2370 nM.
With `COc1cc2nc(-c3ccc(Cl)cc3)cc(OCCCN3CCCCC3)c2cc1OC` the GI50 was 1400 nM.

Tested on: not listed separately
Assay: Growth inhibition of human Renal cancer cell line incubated for 48 hrs by sulforhodamine B assay
Type: functional
Details: not given
Outline: (§2)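 NCI-60 five-dose screen. Cells in RPMI 1640 with 5% FBS and 2 mM L-glutamine were plated at 5000–40,000 cells/well and preincubated 24 h at 37 °C, 5% CO2. Drugs in DMSO were given at five serial 10-fold or ½-log dilutions for 48 h. Adherent cells fixed with 10% TCA (final); suspension cells fixed after settling. SRB stained; A515. GI50 from [(Ti-Tz)/(C-Tz)]x100 = 50.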
For `COc1cc2nc(-c3ccc(C(F)(F)F)cc3)cc(OCCCN3CCCCC3)c2cc1OC`, the LC50 (concentration giving 50% net cell kill) was 35 µM and the TGI was 11 µM.

Tested on: IGROV-1
Assay: Growth inhibition of human IGROV-1 cells incubated for 48 hrs by sulforhodamine B assay
Type: functional
Details: not given
Outline: (§3)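 NCI five-dose screen covering 0.01–100 µM, prepared as 10-fold or ½-log dilutions from DMSO stock. Cells in RPMI 1640 with 5% FBS were exposed for 48 h at 37 °C after 24 h preincubation. Adherent cells were fixed with TCA (final 10%) and suspension cells were settled before fixing. Stain was SRB, read at 515 nm. GI50 = 50% reduction in net protein increase versus control, with Tz taken at drug addition.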
Work on `COc1cc2nc(-c3ccc(Cl)cc3)cc(OCCCN3CCOCC3)c2cc1OC` yielded a GI50 of 990 nM.
For `COc1cc2nc(-c3ccc(C(F)(F)F)cc3)cc(OCCCN3CCCCC3)c2cc1OC`, the GI50 was 651 nM.
With `COc1cc2nc(-c3ccc(C(F)(F)F)cc3)cc(OCCCN3CCC(O)CC3)c2cc1OC` the GI50 was 900 nM.
Molecule `COc1cc2nc(-c3ccc(Cl)cc3)cc(OCCCN3CCCCC3)c2cc1OC` has a GI50 of 838 nM.

Tested on: Melanoma cell line
Assay: Growth inhibition of human Melanoma cell line incubated for 48 hrs by sulforhodamine B assay
Type: functional
Details: not given
Outline: as §2
For `COc1cc2nc(-c3ccc(C(F)(F)F)cc3)cc(OCCCN3CCCCC3)c2cc1OC`, the LC50 (50% lethal concentration) was 19.9 µM and the TGI was 4.14 µM.

Tested on: Colon cancer cell line
Assay: Growth inhibition of human colon cancer cell line incubated for 48 hrs by sulforhodamine B assay
Type: functional
Details: not given
Outline: as §2
For `COc1cc2nc(-c3ccc(C(F)(F)F)cc3)cc(OCCCN3CCCCC3)c2cc1OC`, the LC50 was 40.8 µM and the TGI was 10.3 µM.

Tested on: MOLT-4
Assay: Growth inhibition of human MOLT-4 cells incubated for 48 hrs by sulforhodamine B assay
Type: functional
Details: not given
Outline: as §1
Molecule `COc1cc2nc(-c3ccc(Cl)cc3)cc(OCCCN3CCOCC3)c2cc1OC` has a GI50 of 2850 nM.
Molecule `COc1cc2nc(-c3ccc(C(F)(F)F)cc3)cc(OCCCN3CCCCC3)c2cc1OC` has a GI50 of 1700 nM.
Molecule `COc1cc2nc(-c3ccc(C(F)(F)F)cc3)cc(OCCCN3CCC(O)CC3)c2cc1OC` has a GI50 of 3270 nM.
Molecule `COc1cc2nc(-c3ccc(Cl)cc3)cc(OCCCN3CCCCC3)c2cc1OC` has a GI50 of 2040 nM.

Tested on: not listed separately
Assay: Growth inhibition of human Prostate tumor cell line incubated for 48 hrs by sulforhodamine B assay
Type: functional
Details: not given
Outline: as §2
In the case of `COc1cc2nc(-c3ccc(C(F)(F)F)cc3)cc(OCCCN3CCCCC3)c2cc1OC`, the LC50 (concentration killing 50% of cells) is reported as 42.2 µM and the TGI is reported as 13.8 µM.

Tested on: not listed separately
Assay: Growth inhibition of human leukemia cell line incubated for 48 hrs by sulforhodamine B assay
Type: functional
Details: leukaemia cell line
Outline: as §2
Molecule `COc1cc2nc(-c3ccc(C(F)(F)F)cc3)cc(OCCCN3CCCCC3)c2cc1OC` has an LC50 of 74.8 µM and a TGI of 10.3 µM.

Tested on: OVCAR-4
Assay: Growth inhibition of human OVCAR-4 cells incubated for 48 hrs by sulforhodamine B assay
Type: functional
Details: not given
Outline: as §1
Molecule `COc1cc2nc(-c3ccc(C(F)(F)F)cc3)cc(OCCCN3CCCCC3)c2cc1OC` has a GI50 of 2.91 µM.
`COc1cc2nc(-c3ccc(C(F)(F)F)cc3)cc(OCCCN3CCC(O)CC3)c2cc1OC` showed a GI50 of 9.14 µM.
`COc1cc2nc(-c3ccc(Cl)cc3)cc(OCCCN3CCCCC3)c2cc1OC` gave a GI50 of 3.85 µM.

Tested on: CNS carcinoma cell
Assay: Growth inhibition of human CNS carcinoma cell incubated for 48 hrs by sulforhodamine B assay
Type: functional
Details: not given
Outline: as §2
With `COc1cc2nc(-c3ccc(C(F)(F)F)cc3)cc(OCCCN3CCCCC3)c2cc1OC` the LC50 was 38.8 µM and the TGI was 11.9 µM.

Tested on: Ovarian cancer cell line
Assay: Growth inhibition of human Ovarian cancer cell line incubated for 48 hrs by sulforhodamine B assay
Type: functional
Details: not given
Outline: as §2
In the case of `COc1cc2nc(-c3ccc(C(F)(F)F)cc3)cc(OCCCN3CCCCC3)c2cc1OC`, the LC50 is reported as 65.5 µM and the TGI is reported as 19.7 µM.

Tested on: M14
Assay: Growth inhibition of human M14 cells incubated for 48 hrs by sulforhodamine B assay
Type: functional
Details: not given
Outline: as §3
Work on `COc1cc2nc(-c3ccc(Cl)cc3)cc(OCCCN3CCOCC3)c2cc1OC` yielded a GI50 of 545 nM.
With `COc1cc2nc(-c3ccc(C(F)(F)F)cc3)cc(OCCCN3CCCCC3)c2cc1OC` the GI50 was 327 nM.
With `COc1cc2nc(-c3ccc(C(F)(F)F)cc3)cc(OCCCN3CCC(O)CC3)c2cc1OC` the GI50 was 535 nM.
With `COc1cc2nc(-c3ccc(Cl)cc3)cc(OCCCN3CCCCC3)c2cc1OC` the GI50 was 412 nM.

Tested on: CCRF-CEM
Assay: Growth inhibition of human CCRF-CEM cells incubated for 48 hrs by sulforhodamine B assay
Type: functional
Details: not given
Outline: as §3
In the case of `COc1cc2nc(-c3ccc(Cl)cc3)cc(OCCCN3CCOCC3)c2cc1OC`, the GI50 is reported as 3.35 µM.
`COc1cc2nc(-c3ccc(C(F)(F)F)cc3)cc(OCCCN3CCCCC3)c2cc1OC` showed a GI50 of 1.83 µM.
`COc1cc2nc(-c3ccc(C(F)(F)F)cc3)cc(OCCCN3CCC(O)CC3)c2cc1OC` showed a GI50 of 3.26 µM.
In the case of `COc1cc2nc(-c3ccc(Cl)cc3)cc(OCCCN3CCCCC3)c2cc1OC`, the GI50 is reported as 2.79 µM.

Tested on: not listed separately
Assay: Growth inhibition of human Breast cancer cell line incubated for 48 hrs by sulforhodamine B assay
Type: functional
Details: not given
Outline: as §2
In the case of `COc1cc2nc(-c3ccc(C(F)(F)F)cc3)cc(OCCCN3CCCCC3)c2cc1OC`, the LC50 is reported as 43 µM and the TGI is reported as 9.29 µM.

Tested on: not listed separately
Assay: Growth inhibition of human Non-small cell lung cancer cell line incubated for 48 hrs by sulforhodamine B assay
Type: functional
Details: not given
Outline: as §2
With `COc1cc2nc(-c3ccc(C(F)(F)F)cc3)cc(OCCCN3CCCCC3)c2cc1OC` the LC50 (concentration killing 50% of cells) was 50.6 µM and the TGI was 13.8 µM.
